This is an account of results in ChEMBL document CHEMBL4813913, “In vitro identification of imidazo[1,2-a]pyrazine-based antileishmanial agents and evaluation of L. major casein kinase 1 inhibition” (Eur J Med Chem, 2021).

Each structure is given as a SMILES string.

In one data set the test system is Leishmania amazonensis. The data set can be described thus: Antileishmanial activity against amastigote stage Leishmania amazonensis (MHOM/BR/73/M2269) infected in mouse RAW264.7 cells assessed as reduction in parasitic proliferation measured by SYBR Green 1 dye based fluorescence assay. The class given is functional, organism-based. To be noted: MHOM/BR/73/M2269, RAW264.7. The gist of the method:
(§1)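 RAW 264.7 macrophages seeded at 100,000 cells/well in DMEM with 10% heat-inactivated FBS, 24 h at 37 °C, 5% CO₂. Infected with plateau-phase promastigotes (parasite:macrophage 16:1) for 24 h. Compounds serially diluted, final 391 nM–100 μM. Amastigote viability read by SYBR Green I after lysis and 3 freeze-thaw cycles. IC50 by nonlinear regression against excipient-treated controls. Miltefosine reference.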

For a further data set, the system named is Leishmania braziliensis. Kind of data set: Antileishmanial activity against amastigote stage of Leishmania braziliensis (MHOM/BR/75/M2903b) infected in mouse RAW264.7 cells assessed as reduction in parasitic proliferation measured by SYBR Green 1 dye based fluorescence assay. It counts as functional, organism-based. A digest of the protocol:
as §1

The nature of data set [1]: Selectivity index, ratio of CC50 for human MRC5 cells to IC50 for amastigote stage of Leishmania braziliensis (MHOM/BR/75/M2903b) infected in mouse RAW264.7 cells. To be noted: read-out: Ratio CC50/IC50. The class given is toxicity, cell-based. A digest of the protocol: (§2)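 Selectivity index is CC50 on RAW 264.7 or MRC-5 cells divided by IC50 on intracellular amastigotes.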

The next data set deals with Leishmania infantum. Kind of data set: Antileishmanial activity against amastigote stage of Leishmania infantum (MHOM/FR/2008/LEM5700) infected in mouse RAW264.7 cells assessed as reduction in parasitic proliferation measured by SYBR Green 1 dye based fluorescence assay. The class given is functional, organism-based. The following applies: MHOM/FR/2008/LEM5700, RAW264.7. A digest of the protocol: as §1

A further data set has as its system Leishmania donovani. The data set can be described thus: Antileishmanial activity against amastigote stage of Leishmania donovani (MHOM/ET/67/HU3) infected in mouse RAW264.7 cells assessed as reduction in parasitic proliferation measured by SYBR Green 1 dye based fluorescence assay. It counts as functional, organism-based. To be noted: MHOM/ET/67/HU3, RAW264.7. A digest of the protocol:
as §1

Data set [2] is described as follows: Toxicity against Galleria mellonella larva assessed as cuticular darkening at 50 mg/kg measured for 7 days. It counts as organism-based. To be noted: in vivo, 168 h, time 7 day. A digest of the protocol: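 G. mellonella larvae (6th stage, 260–320 mg), groups of ten. Injected in the 4th left pro-leg with 10 μL at 10–50 mg/kg; controls got PBS/DMSO (DMSO <40%). Kept in the dark at 37 °C. Survival and cuticular darkening scored daily for 7 days; death taken as no movement on stimulus. Kaplan-Meier with log-rank test; two independent experiments.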

The nature of data set [3]: Inhibition of recombinant Leishmania major CK1.2 expressed in bacterial expression system using RRKHAAIGSpAYSITA as substrate in presence of [gamma-33P]ATP by radiometric assay.
A further data set concerns the target CDK9/cyclin T1 (Homo sapiens, UniProt P50750). Kind of data set: Inhibition of human recombinant CDK9/CyclinT expressed in baculovirus infected Sf9 cells using YSPTSPSYSPTSPSYSPTSPSKKK as substrate in presence of [gamma-33P]ATP by radiometric assay.
Data set [4] has as its target Receptor-interacting serine/threonine-protein kinase 3 (Homo sapiens, UniProt Q9Y572). The data set can be described thus: Inhibition of recombinant human RIPK3 expressed in baculovirus infected Sf9 cells using MBP as substrate in presence of [gamma-33P]ATP by radiometric assay.
The target in the next data set is Aurora kinase B (Homo sapiens, UniProt Q96GD4). Kind of data set: Inhibition of recombinant human AURKB expressed in baculovirus infected Sf9 cells using MBP as substrate in presence of [gamma-33P]ATP measured by radiometric assay.
Chain of Aurora kinase B (Q96GD4 whole entry): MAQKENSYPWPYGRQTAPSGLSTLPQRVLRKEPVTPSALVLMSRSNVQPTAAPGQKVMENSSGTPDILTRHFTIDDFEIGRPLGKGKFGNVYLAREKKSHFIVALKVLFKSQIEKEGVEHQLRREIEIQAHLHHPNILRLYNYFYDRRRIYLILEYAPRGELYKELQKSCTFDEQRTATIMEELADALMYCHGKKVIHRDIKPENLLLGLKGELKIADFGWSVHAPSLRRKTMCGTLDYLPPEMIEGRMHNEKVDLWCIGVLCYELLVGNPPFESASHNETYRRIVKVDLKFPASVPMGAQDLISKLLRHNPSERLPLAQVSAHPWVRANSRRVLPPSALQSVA
Data set [5] addresses Dual specificity tyrosine-phosphorylation-regulated kinase 1A (Rattus norvegicus, UniProt Q63470). Kind of data set: Inhibition of recombinant rat DYRK1A (1 to 499 ) expressed in bacterial expression system using KKISGRLSPIMTEQ as substrate in presence of [gamma-33P]ATP measured by radiometric assay. The following applies: rat.
Data set [6] is described as follows: Selectivity index, ratio of CC50 for mouse RAW264.7 cells to IC50 for amastigote stage of Leishmania amazonensis (MHOM/BR/73/M2269) infected in mouse RAW264.7 cells. The class given is toxicity, cell-based. The following applies: read-out: Ratio CC50/IC50. A digest of the protocol:
as §2

A short description of data set [7]: Selectivity index, ratio of CC50 for human MRC5 cells to IC50 for amastigote stage of Leishmania infantum (MHOM/FR/2008/LEM5700) infected in mouse RAW264.7 cells. It counts as toxicity, cell-based. To be noted: read-out: Ratio CC50/IC50. The gist of the method: as §2
Data set [8] can be described thus: Selectivity index, ratio of CC50 for human MRC5 cells to IC50 for amastigote stage of Leishmania donovani (MHOM/ET/67/HU3) infected in mouse RAW264.7 cells. The class given is toxicity, cell-based. The following applies: read-out: Ratio CC50/IC50. A digest of the protocol: as §2

Chain of CDK9/cyclin T1 (O60563 whole entry): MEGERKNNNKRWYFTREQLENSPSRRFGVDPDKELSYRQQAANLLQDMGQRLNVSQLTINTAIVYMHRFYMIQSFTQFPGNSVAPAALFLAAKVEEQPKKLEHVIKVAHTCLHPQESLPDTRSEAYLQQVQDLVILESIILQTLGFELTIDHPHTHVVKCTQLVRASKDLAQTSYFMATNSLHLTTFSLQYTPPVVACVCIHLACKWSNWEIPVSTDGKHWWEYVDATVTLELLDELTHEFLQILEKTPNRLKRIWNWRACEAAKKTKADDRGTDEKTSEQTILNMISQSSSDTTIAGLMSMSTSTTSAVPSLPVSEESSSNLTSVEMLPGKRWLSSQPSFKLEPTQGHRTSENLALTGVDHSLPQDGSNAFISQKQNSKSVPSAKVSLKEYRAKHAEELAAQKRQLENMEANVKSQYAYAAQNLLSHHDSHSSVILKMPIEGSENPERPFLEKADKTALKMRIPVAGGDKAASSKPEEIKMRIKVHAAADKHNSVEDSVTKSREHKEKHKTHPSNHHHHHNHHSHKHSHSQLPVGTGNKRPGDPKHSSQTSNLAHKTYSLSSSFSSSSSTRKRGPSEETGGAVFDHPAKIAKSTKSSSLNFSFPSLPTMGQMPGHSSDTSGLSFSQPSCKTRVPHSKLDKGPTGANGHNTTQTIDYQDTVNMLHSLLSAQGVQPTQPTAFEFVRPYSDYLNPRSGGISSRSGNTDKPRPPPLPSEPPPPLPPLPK
Chain of CDK9/cyclin T1 (P50750 whole entry): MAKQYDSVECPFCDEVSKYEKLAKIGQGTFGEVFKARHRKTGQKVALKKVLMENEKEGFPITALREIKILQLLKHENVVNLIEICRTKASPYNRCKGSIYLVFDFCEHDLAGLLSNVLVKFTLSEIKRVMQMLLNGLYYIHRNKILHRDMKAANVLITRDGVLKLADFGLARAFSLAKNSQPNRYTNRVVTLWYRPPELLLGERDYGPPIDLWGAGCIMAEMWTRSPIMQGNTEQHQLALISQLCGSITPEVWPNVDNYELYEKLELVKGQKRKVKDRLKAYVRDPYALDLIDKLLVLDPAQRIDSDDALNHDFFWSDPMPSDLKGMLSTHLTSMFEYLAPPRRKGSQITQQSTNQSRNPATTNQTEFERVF
Chain of Receptor-interacting serine/threonine-protein kinase 3 (Q9Y572 whole entry): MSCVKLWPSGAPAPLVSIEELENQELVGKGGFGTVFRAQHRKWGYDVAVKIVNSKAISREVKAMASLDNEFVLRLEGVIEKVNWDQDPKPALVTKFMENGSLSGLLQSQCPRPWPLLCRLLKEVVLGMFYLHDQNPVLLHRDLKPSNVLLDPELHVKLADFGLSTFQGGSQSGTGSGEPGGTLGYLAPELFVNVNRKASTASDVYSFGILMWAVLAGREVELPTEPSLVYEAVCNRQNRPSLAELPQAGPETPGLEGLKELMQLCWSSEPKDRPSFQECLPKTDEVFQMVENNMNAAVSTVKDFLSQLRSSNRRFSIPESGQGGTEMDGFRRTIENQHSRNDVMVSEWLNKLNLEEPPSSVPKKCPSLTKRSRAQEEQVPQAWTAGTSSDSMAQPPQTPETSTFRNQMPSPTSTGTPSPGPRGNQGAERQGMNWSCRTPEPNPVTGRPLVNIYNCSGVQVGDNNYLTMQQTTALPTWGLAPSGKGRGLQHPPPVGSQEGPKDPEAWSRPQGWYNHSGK

As a reminder, the IC50 is the point on the concentration scale where inhibition reaches its midpoint. As for `CSc1nccc(-c2c(-c3ccc(F)cc3)nc3c(Cl)nccn23)n1`, the IC50 was above 100 µM with Leishmania amazonensis; 74 µM in the data set with Leishmania braziliensis; above 100 µM in the data set on Leishmania infantum; above 100 µM in the data set with Leishmania donovani; above 10 µM in data set [3]; above 10 µM at CDK9/cyclin T1. The selectivity ratio in data set [1] is 1.1. In data set [2], the Activity result was “Non-Toxic”. In addition, the “inhibition (INH)” value (in data set [4]; on Aurora kinase B; in data set [5]) was “Not Active” throughout.

`CN(C)c1nccn2c(-c3ccnc(N)n3)c(-c3ccccc3)nc12`: the IC50 with Leishmania amazonensis was 23.4 µM; in the data set on Leishmania braziliensis it was 56.5 µM; in the data set on Leishmania infantum, above 100 µM; in the data set with Leishmania donovani it was above 100 µM; in data set [3], 0.035 µM; at CDK9/cyclin T1, above 10 µM. Besides, the results for the selectivity ratio in data set [6] and in data set [1] were 1.9 and 1, respectively. Besides, the Activity result in data set [2] was “Non-Toxic”. Besides, the “inhibition (INH)” value (in data set [4]; at Aurora kinase B; in [5]) was “Not Active” in each case.

`CN(C)c1nccn2c(-c3ccnc(N)n3)c(-c3ccc(F)cc3)nc12`: the IC50 in the data set with Leishmania amazonensis is 6.12 µM; with Leishmania braziliensis, 24.3 µM; with Leishmania infantum, 6.55 µM; in the data set with Leishmania donovani, 9.97 µM; in data set [3] it was 0.042 µM; on CDK9/cyclin T1 it was above 10 µM. The selectivity ratio in [6] stood at 6.9; in data set [1] it was 4.1; in [7], 15.2; in [8] it was 10. Also, the Activity entry in data set [2] is “Non-Toxic”. Further, the “inhibition (INH)” value (in data set [4]; on Aurora kinase B; in [5]) was “Not Active” in each case.

As to `CSc1nccc(-c2c(-c3ccccc3)nc3c(N(C)C)nccn23)n1`, the IC50 with Leishmania amazonensis was 5.99 µM; with Leishmania braziliensis, 45.6 µM; in the data set on Leishmania infantum, 12.5 µM; in the data set with Leishmania donovani it was 17.6 µM; in data set [3], 3.5 µM; at CDK9/cyclin T1, above 10 µM. Further, the selectivity ratio in data set [6] was 5.6; in data set [1], 1.8; in data set [7], 6.5; in data set [8], 4.6. Besides, the Activity result in data set [2] was “Non-Toxic”. The “inhibition (INH)” value (in data set [4]; at Aurora kinase B; in data set [5]) was “Not Active” in each case.

`CSc1nccc(-c2c(-c3ccccc3)nc3c(Cl)nccn23)n1`: the IC50 was 3.2 µM in the data set with Leishmania amazonensis; 17.7 µM with Leishmania braziliensis; 1.93 µM in the data set with Leishmania infantum; 9.82 µM with Leishmania donovani; 5 µM in [3]; above 10 µM at CDK9/cyclin T1. Besides, the selectivity ratio in data set [6] is 15.8; in data set [1], 1.9; in data set [7], 17.3; in data set [8], 3.4. Besides, the Activity result in data set [2] is “Non-Toxic”. The “inhibition (INH)” value (in data set [4]; on Aurora kinase B; in data set [5]) was “Not Active” in each case.

With `CSc1nccc(-c2c(-c3ccc(F)cc3)nc3c(N(C)C)nccn23)n1`, the IC50 in the data set on Leishmania amazonensis is 12.5 µM; in the data set on Leishmania braziliensis, 63.5 µM; in the data set on Leishmania infantum, 6.2 µM; with Leishmania donovani, 10.4 µM; in data set [3] it was 1 µM; at CDK9/cyclin T1, above 10 µM. In addition, the selectivity ratio in data set [6] was determined as 2.9; in data set [1], 1.1; in data set [7] it was 10.8; in data set [8] it was 6.4. Moreover, the Activity entry in data set [2] is on record as “Non-Toxic”. Also, the “inhibition (INH)” value (in data set [4]; on Aurora kinase B; in [5]) was “Not Active” in each case.
